One test relates to MM1.S. Nature of the test: Antiproliferative activity against human MM1S cells assessed as reduction in cell viability after 69 hrs by Alamar blue assay. The class given is functional, cell-based. Put shortly: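 MM.1S cell viability, read as EC50 from a nonlinear curve fit; mean ± SEM of three biological replicates, each run in three technical replicates.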
Test [1] addresses T1, Bromodomain-containing protein 4 (Homo sapiens, UniProt O60885). Nature of the test: Inhibition of BRD4 bromodomain 1 (unknown origin) expressed in Escherichia coli Bl21(DE3)-pRARE cells by fluorescence anisotropy. Put shortly:
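BRD4-D1 ligand displacement read by fluorescence anisotropy, reported as IC50; mean and standard deviation of three independent trials; IC50 above 100 μM reported as >100.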
(Polarisation of emitted light reports the rotation of a fluorescent probe.)

In test [2] the target is T1, Bromodomain-containing protein 4. The test can be described thus: Inhibition of BRD4 bromodomain 1 in human MM1S cells assessed as decrease in c-MYC expression after 6 hrs by Western blot analysis. The class given is cell-based.
Test [3] has as its target Mitogen-activated protein kinase 14 (Homo sapiens, UniProt Q16539). The test can be described thus: Binding affinity to wild-type human full length p38-alpha (M1 to S360 residues) expressed in bacterial expression system by Kinomescan method. Put shortly: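 Kd for p38α from KINOMEscan binding; mean and standard error of two independent trials.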
Test [4] addresses SWI/SNF-related matrix-associated actin-dependent regulator of chromatin subfamily A member 2 (Homo sapiens, UniProt P51531). Nature of the test: Binding affinity to human partial length SMARCA2 (S1377 to Q1486 residues) expressed in bacterial expression system by BROMOscan assay. Put shortly:
(§1)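 Dissociation constants from BROMOscan competition binding; mean and standard error of two independent trials.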

The target in test [5] is T1, Bromodomain-containing protein 4. Nature of the test: Inhibition of biotinylated histone H4 peptide binding to BRD4 bromodomain 1 (44 to 168 residues) (unknown origin) after 60 mins by Alphascreen method.
The species entered for test [6] is Homo sapiens. Nature of the test: Selectivity index, ratio of Kd for human full length p38-alpha (M1 to S360 residues) expressed in bacterial cells to Kd for human partial length BRD4 bromodomain 1 long isoform (N44 to E168 residues) expressed in bacterial cells. The class given is cell-based.
Another test deals with CREB-binding protein (Homo sapiens, UniProt Q92793). Nature of the test: Binding affinity to human partial length CREBBP (R1081 to G1197 residues) expressed in bacterial expression system by BROMOscan assay. Put shortly: as §1
For test [7], the target named is T1, Bromodomain-containing protein 4. The test can be described thus: Binding affinity to human partial length BRD4 bromodomain 1 long isoform (N44 to E168 residues) expressed in bacterial expression system by BROMOscan assay. The gist of the method: as §1
The species entered for test [8] is Homo sapiens. The test can be described thus: Selectivity index, ratio of Kd for human full length p38-alpha (M1 to S360 residues) expressed in bacterial cells to Kd for human partial length BRD4 bromodomain 2 long isoform (K333 to E460 residues) expressed in bacterial cells. Type of test: cell-based.
Test [9] has as its target T1, Bromodomain-containing protein 4. The test can be described thus: Binding affinity to human partial length BRD4 bromodomain 2 long isoform (K333 to E460 residues) expressed in bacterial expression system by BROMOscan assay. The gist of the method:
as §1

The species named for test [10] is Homo sapiens. The test can be described thus: Selectivity ratio of compound effect on human full length p38-alpha (M1 to S360 residues) expressed in bacterial cells over compound effect on human partial length BRD4 bromodomain 1 long isoform (N44 to E168 residues) expressed in bacterial cells. Type of test: cell-based.

The source made the active and inactive calls. The rule behind the calls is not given here. Bounds are passed on as bounds.

One may read the EC50 as the midpoint of the concentration-response curve. By IC50 is commonly meant the concentration needed to halve the response being measured. Lower therefore signals greater potency. Usually Kd stands for the concentration at which binding is half-saturated. Read a low Kd as higher affinity.

Sequence of Mitogen-activated protein kinase 14 (Q16539 whole entry, the tested form may be a part): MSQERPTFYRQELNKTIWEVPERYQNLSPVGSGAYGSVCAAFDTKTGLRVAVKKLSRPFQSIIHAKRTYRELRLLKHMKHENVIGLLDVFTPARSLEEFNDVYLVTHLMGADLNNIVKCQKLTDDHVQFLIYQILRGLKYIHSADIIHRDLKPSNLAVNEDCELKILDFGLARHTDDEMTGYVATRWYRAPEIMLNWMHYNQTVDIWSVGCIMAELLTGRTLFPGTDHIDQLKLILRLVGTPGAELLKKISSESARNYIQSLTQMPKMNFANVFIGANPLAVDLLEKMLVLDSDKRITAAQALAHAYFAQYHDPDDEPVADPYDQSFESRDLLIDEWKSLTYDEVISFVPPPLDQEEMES
Sequence of SWI/SNF-related matrix-associated actin-dependent regulator of chromatin subfamily A member 2 (P51531 whole entry, the tested form may be a part): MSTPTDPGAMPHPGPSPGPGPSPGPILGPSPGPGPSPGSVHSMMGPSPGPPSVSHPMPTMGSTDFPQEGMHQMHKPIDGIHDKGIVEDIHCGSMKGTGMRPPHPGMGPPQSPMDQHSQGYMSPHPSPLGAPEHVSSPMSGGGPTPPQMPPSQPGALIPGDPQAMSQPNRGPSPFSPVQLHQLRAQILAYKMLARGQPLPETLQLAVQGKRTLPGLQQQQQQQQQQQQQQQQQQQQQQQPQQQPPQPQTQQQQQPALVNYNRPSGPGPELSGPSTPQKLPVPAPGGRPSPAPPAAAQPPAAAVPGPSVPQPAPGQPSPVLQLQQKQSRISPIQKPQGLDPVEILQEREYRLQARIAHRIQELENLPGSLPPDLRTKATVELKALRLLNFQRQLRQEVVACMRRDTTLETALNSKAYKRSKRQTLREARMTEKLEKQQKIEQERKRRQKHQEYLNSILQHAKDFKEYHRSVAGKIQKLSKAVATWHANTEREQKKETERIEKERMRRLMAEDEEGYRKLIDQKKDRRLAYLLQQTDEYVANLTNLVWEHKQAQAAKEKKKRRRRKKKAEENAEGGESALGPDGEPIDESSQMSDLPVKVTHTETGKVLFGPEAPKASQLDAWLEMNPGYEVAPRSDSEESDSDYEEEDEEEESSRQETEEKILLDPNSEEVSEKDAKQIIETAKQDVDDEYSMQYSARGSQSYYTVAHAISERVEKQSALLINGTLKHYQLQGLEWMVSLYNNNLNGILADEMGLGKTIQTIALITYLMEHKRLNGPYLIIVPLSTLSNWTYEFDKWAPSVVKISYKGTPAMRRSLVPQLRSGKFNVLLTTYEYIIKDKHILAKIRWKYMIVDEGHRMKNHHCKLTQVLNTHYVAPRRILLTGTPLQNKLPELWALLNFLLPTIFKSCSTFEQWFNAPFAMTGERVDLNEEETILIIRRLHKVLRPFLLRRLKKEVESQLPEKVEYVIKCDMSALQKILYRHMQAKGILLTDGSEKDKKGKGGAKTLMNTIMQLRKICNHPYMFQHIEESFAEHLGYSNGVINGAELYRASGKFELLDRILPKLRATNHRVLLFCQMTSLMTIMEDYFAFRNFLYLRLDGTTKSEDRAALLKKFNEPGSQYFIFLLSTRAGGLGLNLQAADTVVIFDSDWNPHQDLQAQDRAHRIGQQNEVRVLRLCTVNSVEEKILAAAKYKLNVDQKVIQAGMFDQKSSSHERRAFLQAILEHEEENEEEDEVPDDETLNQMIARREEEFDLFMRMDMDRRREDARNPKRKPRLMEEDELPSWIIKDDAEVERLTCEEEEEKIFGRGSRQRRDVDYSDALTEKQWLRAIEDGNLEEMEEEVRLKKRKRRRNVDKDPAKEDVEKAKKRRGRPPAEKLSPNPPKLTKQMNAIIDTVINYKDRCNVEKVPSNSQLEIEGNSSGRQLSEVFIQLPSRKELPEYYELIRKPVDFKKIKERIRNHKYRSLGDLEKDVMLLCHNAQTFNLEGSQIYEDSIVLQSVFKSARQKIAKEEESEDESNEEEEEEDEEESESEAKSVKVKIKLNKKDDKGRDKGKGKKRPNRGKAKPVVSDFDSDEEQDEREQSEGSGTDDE
Sequence of CREB-binding protein (Q92793 whole entry, the tested form may be a part, canonical isoform): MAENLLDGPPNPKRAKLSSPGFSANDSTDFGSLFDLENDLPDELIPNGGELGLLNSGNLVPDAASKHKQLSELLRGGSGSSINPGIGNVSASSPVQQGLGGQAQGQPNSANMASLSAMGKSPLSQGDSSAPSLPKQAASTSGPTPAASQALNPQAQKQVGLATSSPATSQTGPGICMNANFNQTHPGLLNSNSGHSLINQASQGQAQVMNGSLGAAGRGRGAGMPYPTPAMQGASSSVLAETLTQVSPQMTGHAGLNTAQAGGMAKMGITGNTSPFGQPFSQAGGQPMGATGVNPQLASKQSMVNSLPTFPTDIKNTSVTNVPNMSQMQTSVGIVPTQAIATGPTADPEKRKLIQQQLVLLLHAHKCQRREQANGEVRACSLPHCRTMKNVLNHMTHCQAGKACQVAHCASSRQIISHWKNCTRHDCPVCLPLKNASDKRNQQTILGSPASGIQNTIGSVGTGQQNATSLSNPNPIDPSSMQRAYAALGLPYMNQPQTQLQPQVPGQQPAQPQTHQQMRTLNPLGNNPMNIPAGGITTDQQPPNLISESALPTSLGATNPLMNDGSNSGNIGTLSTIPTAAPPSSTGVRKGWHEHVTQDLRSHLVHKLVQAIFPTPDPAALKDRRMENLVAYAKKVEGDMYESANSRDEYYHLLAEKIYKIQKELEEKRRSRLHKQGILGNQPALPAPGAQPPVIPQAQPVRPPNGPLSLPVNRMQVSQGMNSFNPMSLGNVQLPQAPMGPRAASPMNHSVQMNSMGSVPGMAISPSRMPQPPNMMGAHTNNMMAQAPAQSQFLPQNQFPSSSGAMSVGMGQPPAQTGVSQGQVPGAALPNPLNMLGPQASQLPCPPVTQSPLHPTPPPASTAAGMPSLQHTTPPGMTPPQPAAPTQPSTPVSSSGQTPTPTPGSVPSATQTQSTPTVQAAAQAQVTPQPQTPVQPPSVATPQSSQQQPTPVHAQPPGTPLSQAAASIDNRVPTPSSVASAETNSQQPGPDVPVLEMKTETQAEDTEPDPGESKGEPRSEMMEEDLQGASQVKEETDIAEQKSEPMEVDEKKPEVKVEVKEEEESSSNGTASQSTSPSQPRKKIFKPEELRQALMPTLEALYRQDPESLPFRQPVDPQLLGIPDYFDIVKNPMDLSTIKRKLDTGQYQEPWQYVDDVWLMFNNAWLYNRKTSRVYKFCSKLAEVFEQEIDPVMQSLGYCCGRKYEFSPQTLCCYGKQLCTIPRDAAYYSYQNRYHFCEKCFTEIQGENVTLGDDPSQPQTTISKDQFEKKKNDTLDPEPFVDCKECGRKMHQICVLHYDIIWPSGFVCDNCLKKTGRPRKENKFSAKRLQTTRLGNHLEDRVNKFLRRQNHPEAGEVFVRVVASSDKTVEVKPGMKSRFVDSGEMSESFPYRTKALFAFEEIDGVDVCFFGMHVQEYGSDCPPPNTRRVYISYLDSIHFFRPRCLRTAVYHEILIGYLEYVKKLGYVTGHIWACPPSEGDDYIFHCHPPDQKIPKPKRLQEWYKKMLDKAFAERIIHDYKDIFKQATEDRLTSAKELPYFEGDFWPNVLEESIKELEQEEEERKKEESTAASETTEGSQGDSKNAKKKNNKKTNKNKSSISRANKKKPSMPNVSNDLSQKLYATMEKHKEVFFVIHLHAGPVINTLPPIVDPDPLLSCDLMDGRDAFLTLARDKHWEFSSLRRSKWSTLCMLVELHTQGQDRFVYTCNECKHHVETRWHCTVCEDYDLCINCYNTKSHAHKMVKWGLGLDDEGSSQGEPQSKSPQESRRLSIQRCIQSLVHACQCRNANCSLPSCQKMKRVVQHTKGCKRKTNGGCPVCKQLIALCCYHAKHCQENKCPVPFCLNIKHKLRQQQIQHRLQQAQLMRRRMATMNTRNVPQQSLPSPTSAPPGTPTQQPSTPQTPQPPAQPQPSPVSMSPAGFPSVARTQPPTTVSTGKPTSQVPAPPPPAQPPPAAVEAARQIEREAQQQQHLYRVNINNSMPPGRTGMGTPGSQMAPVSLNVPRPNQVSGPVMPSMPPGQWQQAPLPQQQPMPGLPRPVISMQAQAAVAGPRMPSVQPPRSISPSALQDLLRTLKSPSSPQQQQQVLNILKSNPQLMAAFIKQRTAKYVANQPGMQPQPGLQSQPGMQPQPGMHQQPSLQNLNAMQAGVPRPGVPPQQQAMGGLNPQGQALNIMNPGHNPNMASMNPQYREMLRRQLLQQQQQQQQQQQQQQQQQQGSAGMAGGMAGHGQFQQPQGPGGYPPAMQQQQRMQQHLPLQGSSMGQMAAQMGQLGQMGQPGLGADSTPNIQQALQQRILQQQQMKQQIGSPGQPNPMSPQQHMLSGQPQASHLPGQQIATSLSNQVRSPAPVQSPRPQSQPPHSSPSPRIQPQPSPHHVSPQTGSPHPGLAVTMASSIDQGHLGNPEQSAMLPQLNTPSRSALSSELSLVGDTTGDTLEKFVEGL

With `Cc1cc(C)cc(Oc2nccc(-c3c(C)nnn3C3CCN(C(=N)N)CC3)n2)c1`, the EC50 in the test on MM1.S is > 50 µM.
As for `CCCc1nnn(C2CCN(C(=N)N)CC2)c1-c1ccnc(Oc2cc(C)cc(C)c2)n1`, the IC50 in test [1] is > 100 µM.
Still for that read-out and setting: the figure for `Cc1cc(C)cc(Oc2nccc(-c3c(C(C)C)nnn3C3CCN(C(=N)N)CC3)n2)c1` is > 100 µM.
Consider `Cc1cc(C)cc(Oc2nccc(-c3c(C)nnn3C3CCNCC3)n2)c1`, for which the IC50 in test [1] stood at 11 µM. For the same molecule, the inhibition result in test [2] was “Active”. The EC50 in the test with MM1.S came to 6.6 µM.
In the case of `Cc1cc(C)cc(Nc2cccc(-c3c(-c4ccc(F)cc4)nnn3C3CCNCC3)n2)c1`, the Kd in [3] was 6.5 µM.
As for `Cc1cc(C)cc(Oc2nccc(-c3c(C(C)(C)C)nnn3C3CCNCC3)n2)c1`, in [1], the IC50 was > 100 µM.
`Cc1cc(C)cc(Oc2cccc(-c3c(C)nnn3C3CCN(C(=N)N)CC3)n2)c1`: the Kd in test [4] is > 100 µM; at CREB-binding protein, > 100 µM; in test [7] it was 1.1 µM; in test [3], > 200 µM; in test [9], 0.94 µM. The same molecule came in with an IC50 in [5] of 1.7 µM. Besides, the Ratio in the test filed under Homo sapiens [6] and in the test listed under Homo sapiens [8] was > 100 in each case. In the test on MM1.S, the EC50 is > 50 µM.
`Cc1cc(C)cc(Oc2cncc(-c3c(C)nnn3C3CCN(C(=N)N)CC3)c2)c1`: the IC50 in test [1] is > 100 µM.
`Cc1cc(C)cc(Nc2nccc(-c3c(-c4ccc(F)cc4)nnn3C3CCNCC3)n2)c1` had a Kd in test [3] of 0.0022 µM. Moreover, in the test filed under Homo sapiens [10], the Selectivity ratio is > 10000.
Take `Cc1cc(C)cc(Nc2cccc(-c3c(C)nnn3C3CCN(C(=N)N)CC3)n2)c1`: the Kd is > 100 µM in [4]; 78 µM on CREB-binding protein; 1.2 µM in test [7]; > 25 µM in [3]; 2.1 µM in test [9]. Moreover, the EC50 in the test on MM1.S is > 50 µM.
Molecule `Cc1cc(C)cc(Nc2cccc(-c3c(C)nnn3C3CCNCC3)n2)c1` registered an IC50 in test [1] of 3.9 µM. Moreover, in [2], the inhibition result is “Active”. Also, in the test on MM1.S, the EC50 was found to be 6.3 µM.
Consider `Cc1cc(C)cc(Oc2nccc(-c3c(C4CCCCC4)nnn3C3CCNCC3)n2)c1`, for which the IC50 in [1] was > 100 µM.
On to `Cc1cc(C)cc(Oc2nccc(-c3c(-c4ccc(F)cc4)nnn3C3CCNCC3)n2)c1`, for which the IC50 in [1] is > 100 µM; in [5] it was 27 µM. Further, in test [3], the Kd turned out to be 0.12 µM.
For the molecule `Cc1cc(C)cc(Oc2cccc(-c3c(C)nnn3C3CCNCC3)n2)c1`, the EC50 with MM1.S amounted to 2.9 µM.
`Cc1cc(C)cc(Oc2nccc(-c3c(C4CCCC4)nnn3C3CCNCC3)n2)c1`: in [1], the IC50 is > 100 µM.
With `Cc1cc(C)cc(Oc2cccc(-c3c(-c4ccc(F)cc4)nnn3C3CCNCC3)n2)c1`, the Kd in [3] came to 5 µM.

The record behind these values is ChEMBL document CHEMBL4364339, “Systematically Mitigating the p38α Activity of Triazole-based BET Inhibitors” (ACS Med Chem Lett, 2019).
